From ChEMBL document CHEMBL1134531, “Peptide analogues of a subdominant epitope expressed in ebv-associated tumors: synthesis and immunological activity” (J Med Chem, 2001)
Residues, ends and D or L forms follow the SMILES beside them. *: point of attachment. X3 = OC[C@H]1O[C@H](*)[C@H](O)[C@H](O)[C@@H]1O

Tests used:
[1] = Half life to evaluate susceptibility to enzymatic hydrolysis by incubating at 37 degree C in culture medium.; format: ADME
Summary of the method: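 Peptide (5 mg in acetonitrile/H₂O 1:1, 50 μL) added to 0.5 mL RPMI containing 10% fetal calf serum and incubated at 37 °C for up to 360 min. Reaction stopped with ethanol and centrifuged, then supernatant analysed by RP-HPLC. T1/2 taken from a least-squares linear regression of log nonapeptide concentration versus time, using at least five points.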

[2] = Half life to evaluate susceptibility to enzymatic hydrolysis by incubating at 37 degree C in human plasma; format: ADME
Summary of the method: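 Peptide (5 mg in acetonitrile/H₂O 1:1, 50 μL) mixed into 0.5 mL heparinized human plasma and incubated at 37 °C for up to 360 min. Ethanol added to stop the reaction, then centrifugation and RP-HPLC of the supernatant. Half-life obtained by least-squares linear regression of log nonapeptide concentration against time, with at least five time points.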

| Molecule | half-life [1] [h] | half-life [2] [h] |
| --- | --- | --- |
| CSCC[C@@H](NC(=O)[C@@H](NC(=O)[C@H](CC(C)C)NC(=O)[C@H](CC(C)C)NC(=O)CNC(=O)[C@H](C)NC(=O)[C@H](CC(C)C)NC(=O)[C@@H](N)Cc1ccc(O)cc1)[C@@H](C)O)C(=O)N[C@H](C(=O)O)C(C)C | > 6 | 0.597 |
| CSCC[C@H](NC(=O)[C@@H](NC(=O)[C@H](CC(C)C)NC(=O)[C@H](CC(C)C)NC(=O)CNC(=O)[C@H](C)NC(=O)[C@H](CC(C)C)NC(=O)[C@@H](N)Cc1ccc(O)cc1)[C@@H](C)O)C(=O)N[C@H](C(=O)O)C(C)C | 1.37 | 0.212 |
| CSCC[C@H](NC(=O)[C@@H](NC(=O)[C@H](CC(C)C)NC(=O)[C@H](CC(C)C)NC(=O)CNC(=O)[C@H](C)NC(=O)[C@H](CC(C)C)NC(=O)[C@@H](N)Cc1ccc(O)cc1)[C@@H](C)O)C(=O)N[C@@H](C(=O)O)C(C)C | > 6 | 4.53 |
| CSCC[C@H](NC(=O)[C@@H](NC(=O)[C@H](CC(C)C)NC(=O)[C@H](CC(C)C)NC(=O)CNC(=O)[C@H](C)NC(=O)[C@H](CC(C)C)NC(=O)[C@@H](N)Cc1ccc(O)cc1)[C@@H](C)O[C@H]1O[C@H](CO)[C@@H](O)[C@@H](O)[C@H]1O)C(=O)N[C@H](C(=O)O)C(C)C (H-YLAGLLT(X3)MV-OH) | > 6 | 1.01 |
| CSCC[C@H](NC(=O)[C@@H](NC(=O)[C@H](CC(C)C)NC(=O)[C@H](CC(C)C)NC(=O)CNC(=O)[C@H](C)NC(=O)[C@H](CC(C)C)NC(=O)[C@@H](N)Cc1ccc(O)cc1)[C@@H](C)O)C(=O)N(CC(=O)O)C(C)C (HELM PEPTIDE1{Y.L.A.G.L.L.T.M.[CC(C)N(CC(=O)O)[*:1]]}$$$$V2.0) | > 6 | > 6 |
| CSCC[C@H](NC(=O)[C@@H](NC(=O)[C@H](CC(C)C)NC(=O)[C@H](CC(C)C)NC(=O)CNC(=O)[C@H](C)NC(=O)[C@H](CC(C)C)NC(=O)[C@@H](N)Cc1ccc(O)cc1)[C@@H](C)O)C(=O)N[C@H](CO)C(C)C (HELM PEPTIDE1{Y.L.A.G.L.L.T.M.[CC(C)[C@@H](CO)N[*:1]]}$$$$V2.0) | > 6 | 1.66 |
| CSCC[C@H](NC(=O)[C@@H](NC(=O)[C@H](CC(C)C)NC(=O)[C@H](CC(C)C)NC(=O)CNC(=O)[C@H](C)NC(=O)[C@H](CC(C)C)NC(=O)[C@@H](N)Cc1ccc(O)cc1)[C@@H](C)O)C(=O)N(C)[C@H](C(=O)O)C(C)C (HELM PEPTIDE1{Y.L.A.G.L.L.T.M.[meV]}$$$$V2.0) | > 6 | > 6 |
| CC(C)C[C@H](NC(=O)CNC(=O)[C@H](C)NC(=O)[C@H](CC(C)C)NC(=O)[C@@H](N)Cc1ccc(O)cc1)C(=O)N[C@@H](CC(C)C)C(=O)N[C@H](C(=O)N[C@@H](CC[S+](C)[O-])C(=O)N[C@H](C(=O)O)C(C)C)[C@@H](C)O (some centres not stated) (HELM PEPTIDE1{Y.L.A.G.L.L.T.[CS(=O)CC[C@H](N[*:1])C(=O)[*:2]].V}$$$$V2.0) | 1.56 | 0.522 |
| CSCCN(CC(=O)N[C@H](C(=O)O)C(C)C)C(=O)[C@@H](NC(=O)[C@H](CC(C)C)NC(=O)[C@H](CC(C)C)NC(=O)CNC(=O)[C@H](C)NC(=O)[C@H](CC(C)C)NC(=O)[C@@H](N)Cc1ccc(O)cc1)[C@@H](C)O (HELM PEPTIDE1{Y.L.A.G.L.L.T.[CSCCN(CC(=O)[*:2])[*:1]].V}$$$$V2.0) | > 6 | 0.86 |
| CSCC[C@@H](CN[C@H](C(=O)O)C(C)C)NC(=O)[C@@H](NC(=O)[C@H](CC(C)C)NC(=O)[C@H](CC(C)C)NC(=O)CNC(=O)[C@H](C)NC(=O)[C@H](CC(C)C)NC(=O)[C@@H](N)Cc1ccc(O)cc1)[C@@H](C)O (HELM PEPTIDE1{Y.L.A.G.L.L.T.[CSCC[C@@H](CN[C@H](C(=O)O)C(C)C)N[*:1]]}$$$$V2.0) | > 6 | 5.07 |
| H-YLAGLLTMV-NH2 | > 6 | 0.657 |
